Active and inactive are the calls of the source. The calls are words filed in the database; no cut-off is given here.
Tests used:
OPM-2 [1] = assay: Synergistic activity against human OPM-2 cells assessed as combination index preincubated in presence of 1.25 uM UNC1999 for 72 hrs followed by compound addition at 2.5 uM incubated for 48 hrs by MTT assay; type: functional
NCI-H929 [2] = assay: Upregulation of H3K27me3 protein expression in human NCI-H929 cells at 0.3 to 5 micromol/L for 6 to 48 hrs by Western blot analysis; type: functional, cell-based; settings: dose 0.3-5 µmol/L, time 6-48 hrs
Method in brief: (§1)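 H3K27me3 was detected by immunoblot in MM.1S and H929 cells. Cells were given graded TAS-117 for 48 h, or 5 μmol/L for the indicated times. Signal is quantified relative to the H3 loading control.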

NCI-H929 [3] = assay: Downregulation of phospho-Rb protein expression in human NCI-H929 cells incubated at 0.3 to 3 micromol/L for 48 hrs by Western blot analysis; type: functional, cell-based; settings: dose 0.3-3 µmol/L
Method in brief: (§2)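 MM.1S and H929 cells given TAS-117 at the indicated doses for 48 h. Protein levels assessed by immunoblot.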

NCI-H929 [4] = assay: Cytotoxicity against human NCI-H929 cells assessed as reduction in cell viability at 0.3125 to 10 micromol/L after 48 hrs by MTS assay; type: functional, cell-based; settings: dose 0.3125-10 µmol/L
Method in brief: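 Seven myeloma lines (MM.1S, H929, OPM2/BTZ among them) exposed to TAS-117 at increasing concentrations up to 10 μmol/L for 48 h. Viability read by MTS against an untreated control; mean ± SD of triplicates.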

NCI-H929 [5] = assay: Synergistic activity against human NCI-H929 cells assessed as combination index […] at 0.25 uM incubated for 48 hrs by […]; type: functional
Method in brief: (§3)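 Cells were exposed to the EZH2/EZH1 inhibitor (UNC1999 or GSK126) for 72 h in total, with the Akt inhibitor added for the last 48 h. Viability was read by MTS assay relative to untreated control cells, in triplicate. The combination index for each dose pair came from isobologram analysis.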

OPM-2 [6] = assay: Effects on EZH2 protein expression in human OPM-2 cells at 3 micromol/L incubated for 24 hrs by Western blot analysis; type: functional, cell-based; settings: dose 3.0 µmol/L
OPM-2/BTZ [7] = assay: Synergistic activity against human OPM-2/BTZ cells assessed as combination index preincubated in presence of 1.25 uM GSK126 for 72 hrs followed by compound addition at 0.5 uM incubated for 48 hrs by MTT assay; type: functional
MM1.S [8] = assay: Downregulation of CDK1 protein expression in human MM1.S cells incubated at 0.3 to 3 micromol/L for 48 hrs by Western blot analysis; type: functional, cell-based; settings: dose 0.3-3 µmol/L; method in brief: as §2
OPM-2/BTZ [9] = assay: Upregulation of EZH1 protein expression in human OPM-2/BTZ cells at 0.03 to 3 micromol/L after 48 hrs by Western blot analysis; type: functional, cell-based; settings: dose 0.03-3 µmol/L
MM1.S [10] = assay: Downregulation of E2F1 protein expression in human MM1.S cells incubated at 0.3 to 3 micromol/L for 48 hrs by Western blot analysis; type: functional, cell-based; settings: dose 0.3-3 µmol/L; method in brief: as §2
MM1.S [11] = assay: Upregulation of FOXO3 in human MM1.S cells assessed as enhanced nuclear accumulation at 0.5 micromol/L after 24 hrs by immunofluorescence staining; type: functional, cell-based; settings: dose 0.5 µmol/L
Method in brief: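 MM.1S and H929 cells were treated with or without 0.5 μmol/L TAS-117 for 24 h. Cells were immunostained with anti-FOXO3. Jurkat cells served as positive control and cells without primary antibody as negative control. Read-out was the average fluorescence intensity of the nuclear FOXO3 fraction versus untreated cells.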

OPM-2 [12] = assay: Synergistic activity against human OPM-2 cells assessed as combination index preincubated in presence of 5 uM GSK126 for 72 hrs followed by compound addition at 2.5 uM incubated for 48 hrs by MTT assay; type: functional
MM1.S [13] = assay: Synergistic activity against human MM.1S cells assessed as combination index […] at 0.5 uM incubated for 48 hrs by […]; type: functional; method in brief: as §3
MM1.S [14] = assay: Induction of apoptosis in human MM1.S cells assessed as early apoptotic cells preincubated in presence of 5 micromol/L UNC1999 for 48 hrs followed by compound addition at 2 micromol/L incubated for 12 hrs by annexin V/PI staining based flow cytometry (reference value: 8.03%); type: functional; settings: dose 2 µmol/L, at 2 µM
OPM-2 [15] = assay: Synergistic activity against human OPM-2 cells assessed as combination index preincubated in presence of 5 uM UNC1999 for 72 hrs followed by compound addition at 2.5 uM incubated for 48 hrs by MTS assay
MM1.S [16] = assay: Upregulation of FOXO3 […] expression in human MM1.S cells assessed as enhanced nuclear accumulation at 1 micromol/L after 24 hrs by immunofluorescence staining; type: functional, cell-based; settings: dose 1.0 µmol/L
NCI-H929 [17] = assay: Downregulation of E2F1 protein expression in human NCI-H929 cells incubated at 0.3 to 3 micromol/L for 48 hrs by Western blot analysis; type: functional, cell-based; settings: dose 0.3-3 µmol/L; method in brief: as §2
NCI-H929 [18] = assay: Upregulation of FOXO4 […] expression in human NCI-H929 cells assessed as enhanced nuclear accumulation at 1 micromol/L after 24 hrs by immunofluorescence staining; type: functional, cell-based; settings: dose 1.0 µmol/L
OPM-2 [19] = assay: Synergistic activity against human OPM-2 cells assessed as combination index preincubated in presence of 1.25 uM GSK126 for 72 hrs followed by compound addition at 1.25 uM incubated for 48 hrs by MTT assay; type: functional
MM1.S [20] = assay: Synergistic activity against human MM.1S cells assessed as combination index […] in presence of 5 uM UNC1999 for 72 hrs […] at 0.25 uM incubated for 48 hrs by MTT assay; type: functional; method in brief: as §3
NCI-H929 [21] = assay: Downregulation of CDK2 protein expression in human NCI-H929 cells incubated at 0.3 to 3 micromol/L for 48 hrs by Western blot analysis; type: functional, cell-based; settings: dose 0.3-3 µmol/L; method in brief: as §2
OPM-2/BTZ [22] = assay: Synergistic activity against human OPM-2/BTZ cells assessed as combination index preincubated in presence of 1.25 uM UNC1999 for 72 hrs followed by compound addition at 0.5 uM incubated for 48 hrs by MTT assay; type: functional
NCI-H929 [23] = assay: Synergistic activity against human NCI-H929 cells assessed as combination index […] in presence of 5 uM GSK126 […] compound addition at 0.5 uM incubated for 48 hrs by […]; type: functional; method in brief: as §3
[24] = molecular target: Serine/threonine-protein kinase AKT (Homo sapiens) (UniProt P31751+Q9Y243+P31749); assay: Inhibition of Akt phosphorylation in human MM1.S cells at 0.3 to 5 micromol/L for 6 to 48 hrs by Western blot analysis; type: cell-based; settings: dose 0.3-5 µmol/L, time 6-48 hrs
Sequence of Serine/threonine-protein kinase AKT (Homo sapiens) (P31749 whole entry, looked up): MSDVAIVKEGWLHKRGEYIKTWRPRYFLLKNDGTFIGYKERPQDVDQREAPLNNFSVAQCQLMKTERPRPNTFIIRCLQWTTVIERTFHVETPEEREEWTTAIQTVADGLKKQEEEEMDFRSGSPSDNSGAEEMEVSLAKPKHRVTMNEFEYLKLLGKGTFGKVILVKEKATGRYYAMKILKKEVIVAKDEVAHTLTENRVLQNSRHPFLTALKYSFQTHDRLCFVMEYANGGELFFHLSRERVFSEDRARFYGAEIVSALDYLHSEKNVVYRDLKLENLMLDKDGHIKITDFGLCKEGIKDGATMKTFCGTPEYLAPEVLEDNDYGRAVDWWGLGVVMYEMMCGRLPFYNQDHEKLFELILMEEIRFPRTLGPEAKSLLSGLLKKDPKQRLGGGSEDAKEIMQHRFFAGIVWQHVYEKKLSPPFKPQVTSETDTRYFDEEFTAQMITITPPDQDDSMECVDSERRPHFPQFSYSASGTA
Sequence of Serine/threonine-protein kinase AKT (Homo sapiens) (P31751 whole entry, looked up): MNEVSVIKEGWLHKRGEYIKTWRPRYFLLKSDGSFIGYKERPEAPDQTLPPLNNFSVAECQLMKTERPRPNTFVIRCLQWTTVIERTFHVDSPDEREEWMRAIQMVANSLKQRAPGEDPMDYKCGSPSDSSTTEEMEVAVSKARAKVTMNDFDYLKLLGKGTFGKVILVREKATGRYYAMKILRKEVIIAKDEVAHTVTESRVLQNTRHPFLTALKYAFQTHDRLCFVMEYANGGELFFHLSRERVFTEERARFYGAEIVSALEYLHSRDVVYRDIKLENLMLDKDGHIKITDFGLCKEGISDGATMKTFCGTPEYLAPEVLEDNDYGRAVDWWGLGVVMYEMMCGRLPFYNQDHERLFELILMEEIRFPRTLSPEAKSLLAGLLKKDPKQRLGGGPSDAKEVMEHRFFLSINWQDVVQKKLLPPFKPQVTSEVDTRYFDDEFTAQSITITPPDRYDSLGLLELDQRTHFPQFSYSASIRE
Sequence of Serine/threonine-protein kinase AKT (Homo sapiens) (Q9Y243 whole entry, looked up): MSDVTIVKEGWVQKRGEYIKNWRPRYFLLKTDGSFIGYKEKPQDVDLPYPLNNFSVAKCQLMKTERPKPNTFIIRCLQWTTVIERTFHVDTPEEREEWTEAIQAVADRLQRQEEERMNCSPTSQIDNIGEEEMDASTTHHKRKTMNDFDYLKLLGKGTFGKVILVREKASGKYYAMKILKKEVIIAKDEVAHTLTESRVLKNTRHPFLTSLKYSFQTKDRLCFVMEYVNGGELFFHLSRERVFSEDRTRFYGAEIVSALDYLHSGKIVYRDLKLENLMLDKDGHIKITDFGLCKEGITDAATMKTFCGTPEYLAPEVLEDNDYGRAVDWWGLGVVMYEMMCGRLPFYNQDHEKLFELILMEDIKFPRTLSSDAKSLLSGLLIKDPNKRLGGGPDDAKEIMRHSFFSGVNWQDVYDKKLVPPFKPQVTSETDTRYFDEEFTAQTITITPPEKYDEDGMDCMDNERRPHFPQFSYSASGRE
Method in brief: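 MM.1S and H929 cells were treated with graded doses for 48 h, or with 5 μmol/L for the stated times. Lysates were immunoblotted, with GAPDH, total Akt and H3 as loading controls.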

OPM-2 [25] = assay: Synergistic activity against human OPM-2 cells assessed as combination index preincubated in presence of 2.5 uM UNC1999 for 72 hrs followed by compound addition at 1.25 uM incubated for 48 hrs by MTT assay; type: functional
NCI-H929 [26] = assay: Upregulation of FOXO3 […] expression in human NCI-H929 cells assessed as enhanced nuclear accumulation at 1 micromol/L after 24 hrs by immunofluorescence staining; type: functional, cell-based; settings: dose 1.0 µmol/L
MM1.S [27] = assay: Upregulation of H3K27me3 protein expression in human MM1.S cells at 0.3 to 5 micromol/L for 6 to 48 hrs by Western blot analysis; type: functional, cell-based; settings: dose 0.3-5 µmol/L, time 6-48 hrs; method in brief: as §1
OPM-2/BTZ [28] = assay: Downregulation of CDK1 protein expression in human OPM-2/BTZ cells incubated at 0.3 to 3 micromol/L for 48 hrs by Western blot analysis; type: functional, cell-based; settings: dose 0.3-3 µmol/L

C[C@]1(O)C[C@@](N)(c2ccc(-c3nc4n(c3-c3ccccc3)COc3ccncc3-4)cc2)C1 [PIFUSERTIB] was tested. Which CI (OPM-2 [1]) did it give?
The CI was 1.51.

What about the Activity (NCI-H929 [2]) of the same molecule?
Its Activity is “Active”.

And the Activity (NCI-H929 [3])?
Its Activity is “Active”.

And the Activity (NCI-H929 [4])?
The Activity was “Active”.

What about the CI (NCI-H929 [5]) of the same molecule?
Its CI is 0.778.

What about the Activity (OPM-2 [6]) of the same molecule?
Its Activity is “inactive”.

What about the CI (OPM-2/BTZ [7]) of the same molecule?
The CI was 0.624.

And the Activity (MM1.S [8])?
The Activity was “Active”.

And the Activity (OPM-2/BTZ [9])?
The Activity was “Active”.

And the Activity (MM1.S [10])?
Its Activity is “Active”.

What about the Activity (MM1.S [11]) of the same molecule?
Its Activity is “Active”.

And the CI (OPM-2 [12])?
The CI was 2.74.

What about the CI (MM1.S [13]) of the same molecule?
The CI was 0.889.

What about the Activity (MM1.S [14]) of the same molecule?
Its Activity is 40.7%.

And the CI (OPM-2 [15])?
The CI was 5.53.

And the Activity (MM1.S [16])?
The Activity was “Active”.

What about the Activity (NCI-H929 [17]) of the same molecule?
Its Activity is “Active”.

What about the Activity (NCI-H929 [18]) of the same molecule?
The Activity was “Active”.

What about the CI (OPM-2 [19]) of the same molecule?
Its CI is 1.29.

What about the CI (MM1.S [20]) of the same molecule?
Its CI is 0.237.

What about the Activity (NCI-H929 [21]) of the same molecule?
The Activity was “Active”.

What about the CI (OPM-2/BTZ [22]) of the same molecule?
The CI was 0.74.

What about the CI (NCI-H929 [23]) of the same molecule?
The CI was 7.883.

And the inhibition [24]?
The inhibition was “Active”.

What about the CI (OPM-2 [25]) of the same molecule?
Its CI is 2.53.

And the Activity (NCI-H929 [26])?
Its Activity is “Active”.

And the Activity (MM1.S [27])?
The Activity was “Active”.

What about the Activity (OPM-2/BTZ [28]) of the same molecule?
The Activity was “Active”.

Reference: ChEMBL document CHEMBL5647697, “Akt inhibition synergizes with polycomb repressive complex 2 inhibition in the treatment of multiple myeloma” (2019)
